An excerpt weighted towards active compounds, which were near 2.3% of everything screened.
TRPC4 act = TRPC4 (mouse) channel activation. Q9QUQ5. HEK293 TRPC4beta/mu-opioid, Fluo4 calcium fluorescence; stronger effect = higher value. B-score at 10 µM. 310,000 compounds, 0.49% hits;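 active means B-score above 5 SD of library B-scores, and initial fluorescence ratio not above library mean plus 5 SD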;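 further: positive B-score marks a calcium rise read as TRPC4 activation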
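Incubation: 45 min room-temperature Fluo4 loading, 110 s read / System: HEK293 cells stably co-expressing mouse TRPC4beta and mu-opioid receptor / Signal: Fluo4 fluorescence, kinetic / Control set: buffer (low) and maximal DAMGO (high) / Measure: integrated baseline-normalised fluorescence ratio, converted to per-well B score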
TRPC4 inh = inhibitors of mouse TRPC4 channel | Q9QUQ5 | HEK293 TRPC4beta/mu-opioid, DAMGO-evoked Fluo4 calcium flux; stronger effect = lower value | B-score at 10 µM | 300,000 compounds, 0.39% hits | AID 2247;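 active means B-score over 3 SD under the library average, no early fluorescence shift, positive overall ratio signal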
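Assay system: TRPC4beta/mu-opioid receptor HEK293 cell line; compound dosing: single concentration per test compound; detection: Fluo4 Ca2+ flux fluorescence; evaluation: per-well B score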
TRPC6 inh = blocks the mouse TRPC6 cation channel; B-score at 10 µM; Q61143; HEK293-TRPC6, membrane potential dye, ACh-evoked depolarization; stronger effect = lower value; 310,000 compounds, 1.1% hits; AID 2553;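 active means B-score under library mean minus 3 SD, initial fluorescence not abnormally high, positive integrated signal ratio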;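 further: B-score derived from integrated fluorescence ratio over the kinetic read; more negative B-score means stronger inhibition of depolarization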
TRPC4 potent = allosteric potentiators of mouse TRPC4 channel. Q9QUQ5. HEK293 TRPC4beta/mu-opioid, DAMGO EC20, Fluo-4 Ca2+ flux; stronger effect = higher value. B-score at 10 µM. 310,000 compounds, 0.42% hits. AID 2227;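 active means B-score of calcium response area above 5 SD of library B-scores, with initial fluorescence ratio within 5 SD of library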;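 further: B-score of integrated fluorescence ratio over time as area under calcium response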
TRPC6 act = activators of mouse TRPC6 channel; HEK293-TRPC6 membrane potential dye fluorescence; stronger effect = higher value; B-score at 10 µM; 310,000 compounds, 0.13% hits; AID 2550;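 active means B-score of the integrated fluorescence ratio above library mean plus 3 SD, and starting fluorescence ratio within library mean plus 5 SD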;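 further: higher score means more depolarization so channel activation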
TRPC4 spec 2 = second selectivity test of TRPC6 inhibitors: effect on mouse TRPC4; HEK293 TRPC4/MOR, membrane potential dye fluorescence; channel activated by saturating DAMGO dose; inhibition, % at 10 µM; AID 2776; shares compounds with TRPC6 inh; 920 compounds, 42% hits;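 active means compounds whose fluorescence signal differed from control wells by over 3 SD, either direction, in both duplicate plates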
TRPC4 spec = mouse TRPC4 off-target activity of TRPC6 inhibitors. HEK293 TRPC4/mu-opioid, membrane potential fluorescence. activity change, negative = inhibition, % at 10 µM. 920 compounds, 61% hits. shares compounds with TRPC6 inh. AID 2777;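 active means rise or fall in signal beyond 3 SD of buffer-only wells in both replicate plates, either sign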;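 further: integrated kinetic ratio of fluorescence range over baseline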
HEK293 MPD ctr 2-1 = parental HEK293 nonspecific activity of TRPC6 inhibitors, second screen | parental HEK293 membrane potential dye fluorescence; maximal acetylcholine challenge after compound addition | shares compounds with TRPC6 inh | signal change vs control, % at 10 µM | 920 compounds, 31% hits | AID 2779;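 active means membrane potential signal moving either way by over 3 SD of the maximum-effect control, in both duplicate plates, meaning non-specific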
HEK293 MPD ctr-1 = checks TRPC6 inhibitor effects in parental HEK293 cells | parental HEK293 membrane potential dye fluorescence | shares compounds with TRPC6 inh | 920 compounds, 60% hits | membrane potential signal change, % at 10 µM;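 active means membrane potential signal shifting up or down by more than 3 SD of buffer-only wells, on both duplicate plates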
HEK293 MPD ctr-2 = counter-screen for TRPC6 modulators: effect in parental HEK293 cells; membrane potential dye fluorescence; membrane potential signal change, % at 10 µM; AID 488924; shares compounds with TRPC6 inh; 2,400 compounds, 51% hits;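 active means membrane potential signal moves up or down beyond 5 SD from buffer-only wells, on both duplicate plates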
HEK293 MPD ctr 2-2 = second counter-screen for TRPC6 modulators: effect in parental HEK293 cells; shares compounds with TRPC6 inh; membrane potential dye fluorescence; after compound, maximal acetylcholine stimulation; inhibition, % at 10 µM; 2,400 compounds, 14% hits; AID 488926;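 active means membrane potential signal drops by more than 5 SD from the mean control signal, in both duplicate plates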;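 further: plate controls were acetylcholine ECmax control wells for no effect and buffer only wells for full effect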
TRPC4/MOR mod = mouse TRPC4 off-target activity of TRPC6 modulators. percent change from control (negative = decrease, positive = increase), % at 10 µM. AID 488927. shares compounds with TRPC6 inh. HEK293 TRPC4/mu-opioid, membrane potential fluorescence. 2,400 compounds, 69% hits;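 active means membrane potential signal moved up or down beyond 5 SD of buffer control wells, in both duplicate plates, actives on both sides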;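 further: plate controls were assay buffer wells for no effect and DAMGO maximal-effect wells for full effect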
TRPC4 ctr inh 2 = second selectivity test of TRPC6 modulators against mouse TRPC4; shares compounds with TRPC6 inh; HEK293 TRPC4/mu-opioid, membrane potential dye fluorescence; stimulated with maximal-effect DAMGO; inhibition, % at 10 µM; 2,400 compounds, 55% hits;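 active means drop in membrane potential signal beyond 5 SD of the control wells in both duplicate plates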;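 further: TRPC4 counter screen for TRPC6 hits run under conditions tuned for TRPC6 not TRPC4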
TRPC6 inh conf = mouse TRPC6 inhibitor confirmation; shares compounds with TRPC6 inh; HEK293-TRPC6, membrane potential dye, ACh-evoked depolarization; inhibition, % at 10 µM; 3,300 compounds, 43% hits;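 active means fluorescence ratio falls more than 5 SD below the full-stimulation control mean, in both duplicate runs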;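 further: integrated fluorescence ratio of peak minus minimum over baseline after agonist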
TRPC6 act confirm = mouse TRPC6 activator confirmation. 2,800 compounds, 11% hits. activation, % at 10 µM. HEK293-TRPC6 membrane potential dye fluorescence, FDSS. shares compounds with TRPC6 inh. AID 488961;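 active means ratio signal rise beyond 5 SD above unstimulated control wells' mean, seen in both duplicate runs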;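 further: plate controls were buffer EC0 wells for no effect and acetylcholine ECmax response for full effect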
* = called active by the depositor; i = inactive; x = no result given; ! = a repeat was not active.

SMILES | TRPC4 act | TRPC4 inh | TRPC6 inh | TRPC4 potent | TRPC6 act | HEK293 MPD ctr-2 | HEK293 MPD ctr 2-2 | TRPC4/MOR mod | TRPC4 ctr inh 2 | TRPC6 inh conf | TRPC6 act confirm | others
COc1cccc(Nc2nc(NCCO)c3ccccc3n2)c1 | i | i | -11* | i | i | x | x | x | x | 90%* | i | TRPC4 spec 2=40%*;TRPC4 spec=-22%*;HEK293 MPD ctr 2-1=27%*;HEK293 MPD ctr-1=-237%*
COc1cc(/C=C(\C#N)C(=O)NCCc2ccccc2)cc(OC)c1O | i | x | i | i | 14* | 394%* | i | 72%* | i | i | 68%*
CN(C)CCN(C(=O)c1ccc(S(=O)(=O)N2CCCC2)cc1)c1nc2ccc(Br)cc2s1 | i | i | i | i | i | x | x | x | x | x | x
CCN1CCN(c2ncnc3scc(-c4ccc(C)c(C)c4)c23)CC1 | i | i | i | i | i | x | x | x | x | x | x
c1ccc2c(c1)CCN(c1ncnc3c1[nH]c1ccccc13)C2 | 86* | i | -5.7* | i | i | i | i | i | 63%* | i | i
CC1CCN(CCCCOc2ccc(C(C)(C)C)cc2)CC1 | i | i | i | i | i | x | x | x | x | x | x
COc1ccc(C(=O)OCCN2CCCCC2)cc1 | i | i | i | i | i | x | x | x | x | x | x
COC(=O)c1ccc(-n2cncn2)c(F)c1 | i | i | i | i | i | x | x | x | x | x | x
Cn1c(-c2ccc3c(c2)OCO3)cnc1NCc1ccc(Cl)cc1 | i | i | -6.2* | i | i | i | i | i | 76%* | 48%* | i
C#Cc1ccc(C(=O)Nc2ccc(N3CCC(C)CC3)c(C(N)=O)c2)cc1 | i | i | i | i | i | x | x | x | x | x | x
Cc1ccc(N2C(=O)CSC2c2c(F)cccc2Cl)cc1 (stereo unspecified) | i | i | -12* | i | i | x | x | x | x | 84%* | i | TRPC4 spec 2=i;TRPC4 spec=i;HEK293 MPD ctr 2-1=-26%*;HEK293 MPD ctr-1=i
O=C/C=C/c1c(-c2ccccc2)cc2oc3ccccc3cc1-2 | i | i | -9.3* | i | i | x | x | x | x | i | i | TRPC4 spec 2=i;TRPC4 spec=i;HEK293 MPD ctr 2-1=i;HEK293 MPD ctr-1=i
Cc1ccc(OC(C)C(=O)N2CC(=O)Nc3ccccc32)cc1 (stereo unspecified) | i | i | i | i | 15* | i | i | i | i | x | 136%*
Cc1csc(Sc2ccc([N+](=O)[O-])cc2C(=O)OCC(=O)NC(=O)NC(C)(C)C)n1 | i | i | i | i | i | x | x | x | x | x | x
O=C(NC1CCN(Cc2ccccc2)CC1)C1COc2ccccc2O1 (stereo unspecified) | i | i | -5.7* | i | i | 104%* | 86%* | 12%* | 29%* | 72%* | x
CCOC(=O)C1(Cc2cccc(Cl)c2)CCCN(C(=O)CCSC)C1 (stereo unspecified) | i | i | -5.3* | i | i | 152%* | i | 36%* | i | 54%* | x
Cc1ccnc(SCCn2c(N3CCN(Cc4ccccc4)CC3)nc3c2c(=O)[nH]c(=O)n3C)n1 | i | i | -10* | i | i | -340%* | 71%* | -61%* | 57%* | 59%* | i
Cc1cc(N2C(=O)NC(=O)CC2C)c(C)cc1C(C)C (stereo unspecified) | i | i | -5.1* | i | i | i | i | i | i | i | i
Cc1cc(C)n(-c2cc(Cl)cc(Cl)c2)c(=O)c1C#N | i | i | i | i | i | x | x | x | x | x | x
CSc1cc(C)c(OCC(=O)Nc2c(C)nn(C)c2C)c(C)c1 | i | i | i | i | i | x | x | x | x | x | x
Cc1cccn2c(=O)c(/C=C(\C#N)C(=O)NC3CCS(=O)(=O)C3)c(N3CC(C)OC(C)C3)nc12 (stereo unspecified) | i | i | -5* | i | i | i | i | -14%* | i | i | i
CNC(=S)N1N=C(c2ccc(C)cc2)CC1c1ccc(OC)cc1 (stereo unspecified) | i | i | i | i | i | x | x | x | x | x | x
CCOC(=O)C1(CC2CCCCO2)CCN(S(=O)(=O)c2ccccc2)CC1 (stereo unspecified) | i | i | i | i | i | x | x | x | x | x | x
O=c1[nH]cnc2c1C(c1ccccc1)c1c(nc[nH]c1=O)O2 | i | i | i | i | i | x | x | x | x | x | x
COc1cccc(C(=O)NCCCNC(=O)c2cccc(OC)c2)c1 | i | i | i | i | i | x | x | x | x | x | x
CCOC(=O)c1sc(=S)n(-c2ccc(OC)cc2)c1C | i | i | -6.3* | i | i | i | i | 10%* | i | 52%* | x
CCCCOc1ccc(Br)cc1CSC(=N)N | i | i | -6.9* | i | i | x | x | x | x | 76%* | i | TRPC4 spec 2=18%*;TRPC4 spec=4.3%*;HEK293 MPD ctr 2-1=i;HEK293 MPD ctr-1=6.7%*

Source: PubChem (Johns Hopkins Ion Channel Center)
